Experimental findings from ChEMBL document CHEMBL1124602, “Diethylstilbestrol-linked cytotoxic agents: synthesis and binding affinity for estrogen receptors” (J Med Chem, 1989) are described below.

Active and inactive are the calls of the source. No cut-off for these calls is given here.

The first assay concerns the target T1, Estrogen receptor (Rattus norvegicus) (UniProt P06211+Q62986). Kind of assay: Relative binding affinity (RBA) for estrogen receptor of rat uterine cytosol compared to [3H]estradiol. The format is protein assay.
Conditions: not given
Put shortly:
(§1)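 Competitive binding: rat uterine cytosol incubated 30 min at 18 °C with 5 × 10⁻⁹ [³H]estradiol, alone or with increasing competitor (10⁻⁹ to 10⁻⁵ M). Unlabeled estradiol serves as the reference competitor for relative binding affinity.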
Molecule `CC[C@@H](c1ccc(O)cc1)[C@H](CCCCI)c1ccc(O)cc1` registered a relative binding affinity (RBA) of 1.5.

In turn, `CC[C@@H](c1ccc(O)cc1)[C@H](CCCCOS(C)(=O)=O)c1ccc(O)cc1` registered a relative binding affinity (RBA) of 1.8.

Regarding `CC[C@@H](c1ccc(O)cc1)[C@H](CCCC(=O)Oc1c(Cl)c(Cl)c(Cl)c(Cl)c1Cl)c1ccc(O)cc1`, the relative binding affinity (RBA) worked out at 0.3.

Regarding `CCCC[C@H](c1ccc(O)cc1)[C@@H](CC)c1ccc(O)cc1`, the relative binding affinity (RBA) is 10.

`CC[C@@H](c1ccc(O)cc1)[C@H](CCCC(=O)Oc1ccc(Cl)cc1)c1ccc(O)cc1` displayed a relative binding affinity (RBA) of 0.3.

`CC[C@@H](c1ccc(O)cc1)[C@H](CCCC(=O)O)c1ccc(O)cc1` yielded a relative binding affinity (RBA) of 0.1.

Molecule `CCCCCCCC[C@H](c1ccc(O)cc1)[C@@H](CC)c1ccc(O)cc1` gave a relative binding affinity (RBA) of 0.2.

`CC[C@@H](c1ccc(O)cc1)[C@H](CCCCCl)c1ccc(O)cc1`: the relative binding affinity (RBA) is 3.

As to `CC[C@@H](c1ccc(O)cc1)[C@H](CCCCO)c1ccc(O)cc1`, the relative binding affinity (RBA) is 1.5.

`CC[C@@H](c1ccc(O)cc1)[C@H](CCCC(=O)N(CC)CC)c1ccc(O)cc1` had a relative binding affinity (RBA) of 1.

In turn, `CC[C@@H](c1ccc(O)cc1)[C@H](CCCCOC(=O)NCCCl)c1ccc(O)cc1` displayed a relative binding affinity (RBA) of 1.

As to `CCOCCCC[C@H](c1ccc(O)cc1)[C@@H](CC)c1ccc(O)cc1`, the relative binding affinity (RBA) is 1.2.

Another assay addresses T1, Estrogen receptor (Rattus norvegicus). Description: Relative binding affinity (RBA) for estrogen receptor in rat uterine cytosol compared to [3H]estradiol; No binding. Particulars: Uterus. The method in brief: as §1
Take `CC[C@@H](c1ccc(O)cc1)[C@H](CCCN[C@H]1C[C@H](O[C@H]2C[C@](O)(C(C)=O)Cc3c(O)c4c(c(O)c32)C(=O)c2c(OC)cccc2C4=O)O[C@@H](C)[C@H]1O)c1ccc(O)cc1`: the “relative binding affinity (RBA)” value is “inactive”.
